Biological target: T1, Orco derived from Drosophila melanogaster (DmOrco) (Drosophila melanogaster, UniProt Q9VNB5)
T1 sequence (Q9VNB5 1-486): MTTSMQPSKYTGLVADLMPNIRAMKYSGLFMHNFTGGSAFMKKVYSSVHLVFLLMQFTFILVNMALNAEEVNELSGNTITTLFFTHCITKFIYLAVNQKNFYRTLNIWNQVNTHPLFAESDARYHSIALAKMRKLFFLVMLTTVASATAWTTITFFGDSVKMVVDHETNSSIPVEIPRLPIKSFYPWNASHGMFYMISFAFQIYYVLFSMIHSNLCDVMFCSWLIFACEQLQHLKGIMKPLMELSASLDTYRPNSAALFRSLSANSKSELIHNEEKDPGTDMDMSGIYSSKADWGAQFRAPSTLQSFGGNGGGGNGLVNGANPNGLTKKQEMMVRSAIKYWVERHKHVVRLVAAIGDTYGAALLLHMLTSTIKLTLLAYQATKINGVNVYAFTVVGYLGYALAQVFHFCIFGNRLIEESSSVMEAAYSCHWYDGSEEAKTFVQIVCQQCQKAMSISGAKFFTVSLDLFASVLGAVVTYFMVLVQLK
Experiment: high-throughput calcium mobilization/imaging assay for Orco agonist activity
Type: cell-based
Settings: HEK293 cells stably expressing DmOrco; for % VUAA1 efficacy: maximum agonism of the compound, normalized to the activity of VUAA1; for EC50: mean result of 4 experiments, LA = Low agonism, agonism only at the highest concentration tested, no EC50 could be calculated
Summary of the method: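 HEK293 cells stably expressing Drosophila melanogaster Orco, alone or in some cases with tuning OR subunits. Calcium mobilization/imaging read in high-throughput format across increasing test compound concentrations. EC50 and maximal agonism were taken from concentration-response curves. Maximal agonism was expressed as a percentage of reference agonist VUAA1 activity. Values are the mean of 4 experiments.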

SMILES | % VUAA1 efficacy | EC50 [µM] | EC50 (listed as VUAA1) [µM] | Orco agonist activity (in words)
CCn1c(SCC(=O)Nc2ccc(Br)cc2)nnc1-c1cccnc1 [6j] | No agonism | – | – | –
CCc1ccc(NC(=O)CSc2nnc(-c3cccnc3)n2CC)cc1 [6a] | 100% | 35.1 | 35 | –
CCc1cccc(NC(=O)CSc2nnc(-c3cccnc3)n2CC)c1 [6b] | No agonism | – | – | completely abrogated activity

— paper PMC4111141 (Bioorganic & medicinal chemistry letters, 2014)
